The data set concerns MS2 coat protein. Description: apparent Kd, MS2 coat protein; higher = weaker binding; RNA-MaP array; FMN 200 µM where present. A digest of the protocol: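 Stalled E. coli RNA polymerase transcribed the designs on Illumina sequencing-chip clusters. SNAP-549-labelled MS2 coat protein was titrated from 0.7 or 1.5 nM, doubling to 3 µM, without and then with constant ligand, in 100 mM Tris-HCl pH 7.5, 80 mM KCl, 4 mM MgCl2, BSA, DTT, yeast tRNA and Tween-20. Per-cluster binding curves were fitted to green signal normalised to red-channel RNA signal and control-cluster median Fmax. The apparent Kd is the median of the filtered fits.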

Setting [1] is: designed as: OFF switch for flavin mononucleotide, no ligand.
The mark [2] stands for this setting: ligand present: flavin mononucleotide, designed as: OFF switch for flavin mononucleotide.
Setting [3] is: designed as: ON switch for flavin mononucleotide, no ligand.
[4] abbreviates: ligand present: flavin mononucleotide, designed as: ON switch for flavin mononucleotide.

Consider “UCCGAACAUGAGGAUCACCCAUGUGAGGAUAUAGACGUGAAUUAAACACGUAACAAAACUAGAAGGCACUGGGC”, for which the “apparent Kd” value under setting [1] was 14.7 nM and the “apparent Kd” value under setting [2] was 13.2 nM.
With “UAUAUAAUAAGAGCUGGAAACUCAACAUGAGGAUCACCCAUGUAGGAUAUCAGCACGAUAAGUGCUGAGAAGGACAACCAGCUC”, the “apparent Kd” value runs as follows: under setting [1], 19.9 nM; under setting [2], 23.3 nM.
With “GCAGCGCCUGACAUGAGGAUCACCCAUGUUAGAUUGUUAAGUCAGGAUAUAGUCUAGAAACUAGACUAGAAGGGAUAUGCUGCU”, the “apparent Kd” value runs as follows: under setting [3], 15 nM; under setting [4], 8.03 nM.
On to “AUACAUGUCCGAGGAUAUCUGGAAACAUUUUCAAGAGAAGGCGGACAUGAGGAUCACCCAUGUCUCUCCUCAUCAAAUCCAAGU”, for which the “apparent Kd” value is, setting by setting: under setting [1], 7.84 nM; under setting [2], 46.6 nM.
“GUAUGAGCGAUAGGAUAUACUGGGAUUGAAUGGGUAGAAGGAUUUCUUGUGGGAAAGACAUGAGGAUCACCCAUGUCGCGGACC”: the “apparent Kd” value came out at 255 nM under setting [3] and 165 nM under setting [4].
Consider “CUGUACAUAGGAUAUAGUUGUUUUUACAUGAGGAUCACCCAUGUUACUCCUCUCUCUCUUCUAGAAGGAUGUUUUU”, for which the “apparent Kd” value reads like this: under setting [1], 79.8 nM; under setting [2], 58.4 nM.
For “AAUAACAGAGGAUAUACUGUUUUAUGUGUUUAUUAUUUUGAACAUGAGGAUCACCCAUGUAGAAGGCUGAAUGA”, in that order: 32.7 nM and 31.5 nM.
Regarding “GCUGAAUGAACAUGAGGAUCACCCAUGUACAGGAAACUGAAUGAGGAUAUCCAUAGCAAAGCUAUGGAGAAGGCAUGGGUCAGC”, the “apparent Kd” value under setting [3] worked out at 338 nM and the “apparent Kd” value under setting [4] worked out at 94 nM.
For “GCCGGCUAAUGAGGAUAUGGCACCUUAUUGGUGCCAGAAGGCAUGUCAAUUGACAUGAGGAUCACCCAUGUAUUAUAGUUGGCG”, in that order: 422 nM and 115 nM.
Regarding “CCACCUACUGAGGAUAUUGCAUCACCCGACUGAUAAGAAGGCAGAACAUGAGGAUCACCCAUGUGGGUACUCAC”, the “apparent Kd” value reads like this: under setting [1], 94 nM; under setting [2], 103 nM.
For “UUACAGCACGGGUAGGAUAUGUAGGGUGGUACAUGAGGAUCACCCAUGUAUCCACCCUUCGAACGGCAGAAGGGCCUGUCACUGC”, the “apparent Kd” value under setting [3] was determined as 16.7 nM and the “apparent Kd” value under setting [4] amounted to 17 nM.
On to “ACAUGAGGAUCACCCAUGUCACUUUUACAUGGGUAUAUAAGCGAGGAUAUGCAUAUACCCUGGGUGCAGAAGGCGCUUUUUUAA”, for which the “apparent Kd” value worked out at 74.5 nM under setting [1] and 105 nM under setting [2].
For “GACUGCUGAGGAUAUACAUGAGGAUCACCCAUGUGCUUCAGCUAGGAGACUAGCAUUGGUAGAAGGUAGUAGUC”, in that order: 11.1 nM and 16.1 nM.
For “CGUGCGUAUGUGAGGAUAUGCUGGUCCUUGGAUCAGCAGAAGGCACAUGAGGAUCACCCAUGUGGUGUCGUACA”, in that order: 273 nM and 20.1 nM.
For “UUGGCACAUGAGGAUCACCCAUGUUAGGAUAUUGUGGCAGAAACAGCUGGGAAACGCACGAGAAGGGACACAUA”, in that order: 33.4 nM and 38.5 nM.
Regarding “UCUGGUCGAGGAUAUACGUGACGUGCUUCGGCACGAGGUCUACAUGAGGAUCACCCAUGUAGAAGGCGACCAGA”, the “apparent Kd” value under setting [1] came to 17.1 nM and the “apparent Kd” value under setting [2] came out at 48 nM.
Consider “UAUAUAUAGUAAGGAUAUGUAAUUAGUUUAUAAACAGAAGGUACUGACAUGAGGAUCACCCAUGUUUUAGUGUGGGCAUGUAGA”, for which the “apparent Kd” value stood at 87.7 nM under setting [1] and 134 nM under setting [2].
Turning to “GUCAUCUCAUGAGGAUAUGCUCGGGUUUCCCGAGCAGAAGGCAUGUCAUAAGACAUGAGGAUCACCCAUGUAUUUAAGAUUGUA”, the “apparent Kd” value is 49.6 nM under setting [3] and 8.92 nM under setting [4].
“GAUAGGACAGAGAAGGACGUAGCUAGAGAUACUAGCAUAUGAACCUUCACAUGAGGAUCACCCAUGUAGGAUAUCUGUCCUAUC”: the “apparent Kd” value runs as follows: under setting [1], 3.34 nM; under setting [2], 3.35 nM.
For “AAAACACAUGAGGAUCACCCAUGUGAGGAUAUGCUAUGGAAAAUAAAAAUAAAACAUAGCAGAAGGCACAAAGG”, in that order: 62.5 nM and 152 nM.
As for “CUUAAGCUGGCAAGGGCUGGUGAAGAGGAUAUACAUGCUAAGCGAACCACAUGAGGAUCACCCAUGUAGAAGGCUUCCCAGAAA”, the “apparent Kd” value under setting [1] is 159 nM and the “apparent Kd” value under setting [2] is 111 nM.
With “GGAUUUCCUGAGGAUAUUGCAUCACCUGAUUUAUAAGAAGGCAGAACAUGAGGAUCACCCAUGUGGGUAUUCGG”, the “apparent Kd” value is, setting by setting: under setting [1], 27.6 nM; under setting [2], 37.4 nM.
For “CUAGUACAUGAGGAUCACCCAUGUCAGGAUAUUGGAUAUGACAUGGAAAACAUGUUUACAAGAAGGGACUAUAG”, in that order: 285 nM and 290 nM.
With “GUAGAGGAUUGAGGAUAUGCAGAGAGAUCAUGCGCGUCGCGCACAUGAGGAUCACCCAUGUAAGAGCAGAAGGUAACUAUGGAC”, the “apparent Kd” value reads like this: under setting [1], 79.9 nM; under setting [2], 49.3 nM.
On to “AGAAACUACGAGAAGGACAUGUGGUCCUUCAGUUACAUGAGGAUCACCCAUGUAGGAUAUCGUAGUUUCAGGAUCGUGAGAUCU”, for which the “apparent Kd” value turned out to be 32.5 nM under setting [1] and 13 nM under setting [2].
For “UCAUUUCAGUAAGGAUAUUAAAACAUGACGAUACAUGAGGAUCACCCAUGUUAAGAAGGUACUAAUACAAAUAAUGCAUUGUUC”, in that order: 14.7 nM and 15.5 nM.
For “AAUUUACAUGAGGAUCACCCAUGUCAGGAUAUGGUUUUAUUUUUUUUUUUUUUUGAUUCCAGAAGGGACAGUUA”, in that order: 21.1 nM and 19.7 nM.
For “AUCGUAACAGGAGGAUAUUACACUCGGUUGGUCCGCUGCGGGUUGAAACAUGAGGAUCACCCAUGUAAGAAGGCCUGUGUGACU”, in that order: 317 nM and 103 nM.
As for “GAUGCAUAUGAGAAGGCGAUCAUGAAACAUGAUCGAGGAUAUCAUGUAAACAUGAGGAUCACCCAUGUAUGGGUAAAGUGCAUC”, the “apparent Kd” value reads like this: under setting [3], 392 nM; under setting [4], 27.7 nM.
In the case of “UAAAAGUGAGGAUAUACAUUAAGGUAAGUCCGGAUGCGAAGACAUGAGGAUCACCCAUGUAGAAGGCACACAAA”, the “apparent Kd” value was determined as 32.1 nM under setting [1] and 146 nM under setting [2].
As for “GGUUAUUGCAAGGAUAUGCUUUUUUUUUAUUUUGCAGAAGGUGCAACAUGAGGAUCACCCAUGUUGGAGGGUUU”, the “apparent Kd” value reads like this: under setting [1], 21.7 nM; under setting [2], 31.9 nM.
Turning to “UUUUACAUAGGAUAUAGUUUGUUGUACAUGAGGAUCACCCAUGUUUUUGUUUGUGCUUUUCUAGAAGGAUGUUUCU”, the “apparent Kd” value by setting is: under setting [1], 29.2 nM; under setting [2], 25.4 nM.
Take “GCGUGACAUGAGGAUCACCCAUGUGAGGAUAUCUGGAUAAUCUUUAUUUUAGAUAUCCAGAGAAGGCACAUGCU”: the “apparent Kd” value stood at 162 nM under setting [1] and 117 nM under setting [2].
For “UGAGCAUGAGGAUAUACAUGACGUGCCGUAGCACGAGGUCUACAUGAGGAUCACCCAUGUAGAAGGCAUGUUCU”, in that order: 23 nM and 87.4 nM.
Consider “AAAAUCACAUGAGGAUCACCCAUGUACCGAGUUAAGGCUACAUAGGAUAUGACAAGUAUAGCUUGUCAGAAGGGUGAGUCUCGC”, for which the “apparent Kd” value under setting [3] is 58.2 nM and the “apparent Kd” value under setting [4] is 97.7 nM.
As to “GGUACCUUCACAGGAUAUGCUAUGGUUUCCGUAGCAGAAGGGUGAUACAUGAGGAUCACCCAUGUGGUGCCAGGGCGUGAGCCC”, the “apparent Kd” value runs as follows: under setting [3], 387 nM; under setting [4], 293 nM.
In the case of “AAGUUGGUAGGAUAUACGUGCAAUUGGUGUGUCCGGAAAAAACAUGAGGAUCACCCAUGUAGAAGGACCAAAAA”, the “apparent Kd” value was determined as 49.3 nM under setting [1] and 57.5 nM under setting [2].
